Experiments:
Type in all cases: functional
[1] = test system: Rattus norvegicus; assay: Antiallergic activity by rat passive cutaneous anaphylaxis (PCA) assay when administered per orally; settings: po
How it was run: (§1)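 Rats were passively sensitized intradermally with diluted reaginic anti-ovalbumin serum 24 h before challenge. Compound was suspended in 1% acacia and dosed by oral feeding needle at 1 mL/kg. After 20-30 min, rats were challenged with 0.02 mg ovalbumin in 0.5 mL 2% Evans Blue. Blued areas were measured 30 min after challenge. Six rats per dose; ED50 is 50% area reduction from control, with 95% confidence limits.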

[2] = test system: Rattus norvegicus; assay: antiallergic activity by rat passive cutaneous anaphylaxis (PCA) assay when administered iv
How it was run: (§2)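 Male rats sensitized by id injection of diluted rat anti-ovalbumin reaginic serum (0.1 mL each side of shaved back). 24 h later, compound in saline was mixed with 5 mg ovalbumin in 0.5 mL 2% Evans Blue and given iv at 1 mL/kg. Blued-spot diameters were read 30 min later. Six rats per group; ED50 is 50% area reduction versus control, with 95% confidence limits.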

[3] = test system: Rattus norvegicus; assay: Antiallergic activity by rat passive cutaneous anaphylaxis (PCA) assay when administered iv;value ranges between (0.01-0.04.); how it was run: as §2
[4] = test system: Rattus norvegicus; assay: Antiallergic activity by rat passive cutaneous anaphylaxis (PCA) assay when administered per orally;value ranges between (0.7-1.6); settings: po; how it was run: as §1
[5] = test system: Rattus norvegicus; assay: Antiallergic activity by rat passive cutaneous anaphylaxis (PCA) assay when administered per orally;value ranges between (1.3-23).; settings: po; how it was run: as §1
[6] = test system: Rattus norvegicus; assay: Antiallergic activity by rat passive cutaneous anaphylaxis (PCA) assay when administered per orally;value ranges between (1.0-6.6).; settings: po; how it was run: as §1
[7] = test system: Rattus norvegicus; assay: Antiallergic activity by rat passive cutaneous anaphylaxis (PCA) assay when administered perorally; value ranges between […]; settings: po; how it was run: as §1
[8] = test system: Rattus norvegicus; assay: Antiallergic activity by rat passive cutaneous anaphylaxis (PCA) assay when administered per orally;value ranges between (4.67-21.77); settings: po; how it was run: as §1
[9] = test system: Rattus norvegicus; assay: Antiallergic activity by rat passive cutaneous anaphylaxis (PCA) assay when administered perorally; settings: po; how it was run: as §1
[10] = test system: Rattus norvegicus; assay: Antiallergic activity by rat passive cutaneous anaphylaxis (PCA) assay when administered per orally;value ranges between (0.91-5.2); settings: po; how it was run: as §1
[11] = test system: Rattus norvegicus; assay: Antiallergic activity by rat passive cutaneous anaphylaxis (PCA) assay when administered per orally;value ranges between (3.44-9.04); settings: po; how it was run: as §1
[12] = test system: Rattus norvegicus; assay: Antiallergic activity by rat passive cutaneous anaphylaxis (PCA) assay when administered per orally;value ranges between (1.02-2.15).; settings: po; how it was run: as §1
[13] = test system: Rattus norvegicus; assay: Antiallergic activity by rat passive cutaneous anaphylaxis (PCA) assay when administered per orally;value ranges between( 0.5-2.9).; settings: po; how it was run: as §1
[14] = test system: Rattus norvegicus; assay: Antiallergic activity by rat passive cutaneous anaphylaxis (PCA) assay when administered per orally;value ranges between (0.18-1.48).; settings: po; how it was run: as §1

Structure (SMILES) | ED50 [1] | also measured
CCOC(=O)C(=O)Nc1nc(-c2cccc(OC)c2)cs1 | ~20 mg/kg | –
CCOC(=O)C(=O)Nc1nc(-c2ccc(N3CCOCC3)cc2)cs1 | > 100 mg/kg | –
COc1ccccc1-c1csc(NC(=O)C(=O)O)n1 | – | ED50 [2]: > 1 mg/kg
O=C(O)C(=O)Nc1nc(-c2ccc(O)cc2)cs1 | > 3 mg/kg | ED50 [2]: ~0.1 mg/kg
CCOC(=O)C(=O)Nc1nc(-c2ccc(O)cc2)cs1 | ~15 mg/kg | –
CCOC(=O)C(=O)Nc1nc(-c2ccccn2)cs1 | ~10 mg/kg | –
CCOC(=O)C(=O)Nc1nc(-c2ccc(Sc3ccccc3)cc2)cs1 | > 3 mg/kg | –
CN(C)c1ccc(-c2csc(NC(=O)C(=O)O)n2)cc1 | – | ED50 [3]: 0.02 mg/kg; ED50 [4]: 1.1 mg/kg
Cc1cc(C)c(-c2csc(NC(=O)C(=O)O)n2)c(O)c1.NCCO | > 10 mg/kg | –
CCOC(=O)C(=O)Nc1nc(-c2ccccc2OC)cs1 | > 30 mg/kg | ED50 [2]: ~1 mg/kg
O=C(O)C(=O)Nc1ncc(-c2ccccc2)s1 | – | ED50 [2]: ~0.3 mg/kg; ED50 [5]: 4.03 mg/kg
CCOC(=O)C(=O)Nc1nc(-c2ccc([N+](=O)[O-])cc2)cs1 | > 100 mg/kg | –
CCOC(=O)C(=O)Nc1ncc(-c2ccccc2)s1 | ~10 mg/kg | –
NCCO.O=C(O)C(=O)Nc1nc(-c2cccc(O)c2)cs1 | 3 mg/kg | ED50 [2]: ~0.1 mg/kg
CCOC(=O)C(=O)Nc1nc(-c2ccc(Oc3ccccc3)cc2)cs1 | > 30 mg/kg | –
CCOC(=O)C(=O)Nc1nc(-c2ccc(O)c(C(C)=O)c2)cs1 | – | ED50 [6]: 2.6 mg/kg
CCOC(=O)C(=O)Nc1nc(-c2ccccc2O)cs1 | – | ED50 [7]: 8.2 mg/kg
CCOC(=O)C(=O)Nc1nc(C)c(C)s1 | > 10 mg/kg | –
CCOC(=O)c1ccc(-c2csc(NC(=O)C(=O)OC)n2)cc1 | > 10 mg/kg | –
CCOC(=O)C(=O)Nc1nc(-c2cc(OC)c(OC)c(OC)c2)cs1 | – | ED50 [8]: 14.5 mg/kg
CCOC(=O)C(=O)Nc1ccc(-c2csc(NC(=O)C(=O)OCC)n2)cc1 | > 30 mg/kg | –

Structure (SMILES) | ED50 [1] | also measured
COc1ccc(OC)c(-c2csc(NC(=O)C(=O)O)n2)c1.NCCO | ~7 mg/kg | ED50 [2]: ~0.3 mg/kg
NC(=O)C(=O)Nc1nc(-c2ccccc2)cs1 | – | ED50 [9]: ~1 mg/kg
CCOC(=O)C(=O)Nc1nc(-c2ccco2)cs1 | – | ED50 [10]: 2.2 mg/kg
NCCO.NCCO.O=C(O)C(=O)Nc1ccc(-c2csc(NC(=O)C(=O)O)n2)cc1 | > 10 mg/kg | –
CCOC(=O)C(=O)Nc1nc(-c2cccnc2)cs1 | ~10 mg/kg | –
CCOC(=O)C(=O)Nc1nc(-c2c(C)cc(C)cc2O)cs1 | ~10 mg/kg | –
COc1cc(-c2csc(NC(=O)C(=O)O)n2)cc(OC)c1OC.NCCO | – | ED50 [11]: 5.8 mg/kg; ED50 [2]: 1 mg/kg
NC(=O)C(=O)Nc1nc(-c2ccc3c(c2)OCCO3)cs1 | > 30 mg/kg | –
NC(=O)C(=O)Nc1nc(-c2ccc3c(c2)CCCC3)cs1 | > 10 mg/kg | –
COc1ccc(-c2csc(NC(=O)C(=O)O)n2)cc1OC | – | ED50 [12]: 1.48 mg/kg
CCOC(=O)C(=O)Nc1nc(-c2ccc(F)cc2)cs1 | > 10 mg/kg | –
CCOC(=O)C(=O)Nc1nc(-c2ccc3c(c2)N(C(C)=O)c2ccccc2S3)cs1 | > 10 mg/kg | –
CCOC(=O)C(=O)Nc1nc(-c2ccc3c(c2)CCCC3)cs1 | > 10 mg/kg | –
CCOC(=O)C(=O)Nc1nc(-c2ccncc2)cs1 | – | ED50 [13]: 1.2 mg/kg
CCOC(=O)C(=O)Nc1nc(-c2ccc3c(c2)Sc2ccccc2S3)cs1 | > 10 mg/kg | –
Cc1sc(NC(=O)C(=O)O)nc1-c1ccc2c(c1)OCCO2 | – | ED50 [14]: 0.5 mg/kg
O=C(O)C(=O)Nc1nc(-c2ccc(-c3ccccc3)cc2O)cs1 | > 30 mg/kg | –
CCOC(=O)C(=O)Nc1nc(-c2ccc(-c3ccccc3)cc2O)cs1 | > 10 mg/kg | –
CCOC(=O)C(=O)Nc1nc(-c2ccc(OC)cc2OC)cs1 | > 30 mg/kg | –
CCOC(=O)C(=O)Nc1nc(-c2cc(OC)c(O)c(OC)c2)cs1 | ~10 mg/kg | –

From ChEMBL document CHEMBL1122270, “N-(4-substituted-thiazolyl)oxamic acid derivatives, a new series of potent, orally active antiallergy agents” (1983)
